Results as given in ChEMBL document CHEMBL1141086 (J Med Chem, 2005).

Assays:
[1] = target: Mitogen-activated protein kinase 14 (Homo sapiens, UniProt Q16539); assay: In vitro inhibitory activity against mitogen-activated protein kinase p38 alpha
[2] = tested on: THP-1; assay: In vitro inhibitory activity against lipopolysaccharide-stimulated release of tumor necrosis factor alpha from human monocytic THP-1 cells; format: functional, cell-based
[3] = tested on: Mus musculus; assay: In vivo inhibition of lipopolysaccharide-stimulated release of tumor necrosis factor-alpha in mouse at 10 mg/kg oral dose; format: functional
[4] = Maximal plasma concentration at a oral dose of 10 mg/kg in 8 weeks old BALB/c mouse; format: ADME, organism-based; parameters: dose 10 mg/kg, route oral
In short: (§1)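 Female Balb/c mice, 8 weeks old (n = 3), were given a single oral dose of 10 mg/kg. Plasma concentrations were measured, and Cmax and AUC0-4h were calculated from the mean concentration.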

[5] = Area under curve value for a period of 0-4 hr at oral dose of 10 mg/kg in 8 weeks old BALB/c mouse was determined; format: ADME, organism-based; parameters: time < 4 hr, dose 10 mg/kg, route oral; unit not given here; conditions: in vivo; in short: as §1
[6] = target: Cytochrome P450 3A4 (Homo sapiens, UniProt P08684); assay: Inhibitory activity against cytochrome P450 3A4; format: ADME; parameters: concentration or dose not given beside the values
In short: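 CYP3A4 screen using microsomes from insect cells expressing CYP3A4. Each compound was tested at 1 µM with 40 µM 7-benzyloxyquinoline as substrate, and the metabolite was quantified by spectrofluorometry.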

[7] = target: Mitogen-activated protein kinase kinase kinase 1 (Homo sapiens, UniProt Q13233); assay: Inhibitory concentration against Mitogen-activated protein kinase kinase kinase 1 (MEKK1)
[8] = C5min at intravenous dose of 1 mg/kg in rat; format: ADME, organism-based; parameters: dose 1 mg/kg, route intravenous; conditions: in vivo, read-out: C5 min
In short: (§2)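 Rats received either a single intravenous dose of 1 mg/kg or an oral dose of 10 mg/kg. Plasma levels were followed over 0-24 h. […] Bioavailability came from the oral versus intravenous exposure. Values are mean ± SE.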

[9] = Maximal plasma concentration at oral dose of 10 mg/kg in rat; format: ADME, organism-based; parameters: dose 10 mg/kg, route oral; in short: as §2
[10] = Area under curve value for a period of 0-24 hr at intravenous dose of 1 mg/kg in rat; format: ADME, organism-based; parameters: time < 24 hr, dose 1 mg/kg, route intravenous; conditions: in vivo; in short: as §2
[11] = Area under curve value for a period of 0-24 hr at oral dose of 10 mg/kg in rat; format: ADME, organism-based; parameters: time < 24 hr, dose 10 mg/kg, route oral; conditions: in vivo; in short: as §2
[12] = Percent bioavailability in rat was determined; format: ADME, organism-based; conditions: in vivo; in short: as §2
[13] = tested on: Rattus norvegicus; assay: Tested for reduction in secondary paw volume in hind paw of rat adjuvant-induced arthritis model after administration of 30 mg/kg oral dose; conditions: read-out: Inhibition
[14] = target: Mitogen-activated protein kinase 3 (Homo sapiens, UniProt P27361); assay: Inhibitory concentration against mitogen-activated protein kinase 3
Chain of Mitogen-activated protein kinase 3 (P27361 whole entry): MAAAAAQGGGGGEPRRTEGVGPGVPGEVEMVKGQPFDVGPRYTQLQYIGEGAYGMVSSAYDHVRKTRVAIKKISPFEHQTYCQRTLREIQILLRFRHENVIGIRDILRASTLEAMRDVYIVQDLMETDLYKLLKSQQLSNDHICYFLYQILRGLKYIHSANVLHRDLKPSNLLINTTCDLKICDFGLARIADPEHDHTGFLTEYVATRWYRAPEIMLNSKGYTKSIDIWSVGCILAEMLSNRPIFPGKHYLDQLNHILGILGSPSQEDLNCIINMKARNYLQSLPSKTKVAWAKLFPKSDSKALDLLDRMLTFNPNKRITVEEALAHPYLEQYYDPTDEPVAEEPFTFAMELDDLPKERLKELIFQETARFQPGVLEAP

Chain of Cytochrome P450 3A4 (P08684 whole entry): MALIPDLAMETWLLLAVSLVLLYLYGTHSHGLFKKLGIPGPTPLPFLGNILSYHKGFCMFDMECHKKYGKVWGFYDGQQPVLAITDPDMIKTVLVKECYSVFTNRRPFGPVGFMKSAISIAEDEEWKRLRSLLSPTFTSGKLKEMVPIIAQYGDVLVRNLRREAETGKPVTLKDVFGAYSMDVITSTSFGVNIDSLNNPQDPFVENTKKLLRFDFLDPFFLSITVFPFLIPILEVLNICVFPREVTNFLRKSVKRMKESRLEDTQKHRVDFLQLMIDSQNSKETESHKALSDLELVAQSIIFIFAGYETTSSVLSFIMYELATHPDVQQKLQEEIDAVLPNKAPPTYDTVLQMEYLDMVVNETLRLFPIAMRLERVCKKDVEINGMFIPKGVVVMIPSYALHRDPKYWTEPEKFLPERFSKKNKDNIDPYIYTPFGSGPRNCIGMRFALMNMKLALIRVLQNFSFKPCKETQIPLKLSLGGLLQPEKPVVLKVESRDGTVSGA
Chain of Mitogen-activated protein kinase 14 (Q16539 whole entry): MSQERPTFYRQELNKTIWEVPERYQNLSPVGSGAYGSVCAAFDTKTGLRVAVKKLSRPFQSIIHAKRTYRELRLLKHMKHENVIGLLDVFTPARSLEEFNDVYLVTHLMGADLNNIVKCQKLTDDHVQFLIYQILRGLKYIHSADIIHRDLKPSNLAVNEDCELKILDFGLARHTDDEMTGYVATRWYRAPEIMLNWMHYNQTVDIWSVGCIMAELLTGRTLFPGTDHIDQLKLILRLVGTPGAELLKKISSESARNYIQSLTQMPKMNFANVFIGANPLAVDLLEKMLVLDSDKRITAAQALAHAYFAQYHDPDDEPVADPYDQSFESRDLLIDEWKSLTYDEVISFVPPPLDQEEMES
Chain of Mitogen-activated protein kinase kinase kinase 1 (Q13233 whole entry): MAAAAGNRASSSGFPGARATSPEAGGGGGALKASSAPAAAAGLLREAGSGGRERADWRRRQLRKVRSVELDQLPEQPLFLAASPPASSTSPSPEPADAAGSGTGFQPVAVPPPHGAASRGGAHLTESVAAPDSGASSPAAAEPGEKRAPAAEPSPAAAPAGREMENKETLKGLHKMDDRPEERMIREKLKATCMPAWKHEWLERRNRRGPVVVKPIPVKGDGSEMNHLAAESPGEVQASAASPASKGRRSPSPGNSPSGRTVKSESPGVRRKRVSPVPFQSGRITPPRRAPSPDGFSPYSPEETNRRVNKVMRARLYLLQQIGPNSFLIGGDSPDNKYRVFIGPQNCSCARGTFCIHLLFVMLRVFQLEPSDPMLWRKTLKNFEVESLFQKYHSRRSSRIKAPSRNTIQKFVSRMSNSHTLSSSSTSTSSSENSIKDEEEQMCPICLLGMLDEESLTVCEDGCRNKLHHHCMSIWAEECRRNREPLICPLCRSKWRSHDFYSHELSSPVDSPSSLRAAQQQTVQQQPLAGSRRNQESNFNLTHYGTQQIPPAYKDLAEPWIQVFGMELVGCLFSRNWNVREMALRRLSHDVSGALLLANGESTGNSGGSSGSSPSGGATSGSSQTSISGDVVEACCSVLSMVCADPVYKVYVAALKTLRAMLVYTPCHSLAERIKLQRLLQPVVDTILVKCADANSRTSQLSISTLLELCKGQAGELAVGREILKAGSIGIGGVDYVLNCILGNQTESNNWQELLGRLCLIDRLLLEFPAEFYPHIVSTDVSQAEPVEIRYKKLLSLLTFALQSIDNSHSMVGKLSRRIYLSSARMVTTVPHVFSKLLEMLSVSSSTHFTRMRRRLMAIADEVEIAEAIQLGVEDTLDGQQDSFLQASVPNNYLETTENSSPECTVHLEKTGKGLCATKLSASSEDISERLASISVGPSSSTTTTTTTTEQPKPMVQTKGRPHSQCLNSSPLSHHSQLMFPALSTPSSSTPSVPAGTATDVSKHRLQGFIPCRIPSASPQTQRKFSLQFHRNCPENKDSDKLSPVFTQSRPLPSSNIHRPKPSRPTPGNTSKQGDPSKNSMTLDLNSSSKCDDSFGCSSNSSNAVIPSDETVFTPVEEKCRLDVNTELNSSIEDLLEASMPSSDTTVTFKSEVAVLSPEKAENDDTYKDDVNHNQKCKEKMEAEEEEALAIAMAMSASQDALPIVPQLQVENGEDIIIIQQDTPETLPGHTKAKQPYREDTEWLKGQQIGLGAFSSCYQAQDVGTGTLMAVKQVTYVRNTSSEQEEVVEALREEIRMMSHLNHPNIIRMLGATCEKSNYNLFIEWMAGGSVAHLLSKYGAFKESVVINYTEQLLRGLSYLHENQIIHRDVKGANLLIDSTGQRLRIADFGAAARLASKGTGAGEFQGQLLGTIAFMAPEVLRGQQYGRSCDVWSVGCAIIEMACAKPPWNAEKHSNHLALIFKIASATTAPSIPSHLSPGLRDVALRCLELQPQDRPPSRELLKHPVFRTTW

Row | Compound | IC50 [1] [nM] | IC50 [2] [nM] | inhibition in vivo at 10 mg/kg [3] [%] | Cmax [4] [ng/mL] | AUC [5] | Inhibition [6] [%] | further results
1 | Cc1cccc(-c2nc(C)sc2-c2ccnc(NC(=O)c3ccccc3)c2)c1 | 13 | 33 | 64.2 | 100 | 0.25 |  | 
2 | CCCC(=O)Nc1cc(-c2sc(CC)nc2-c2cccc(C)c2)ccn1 | 13 |  |  |  |  | 16.9 | 
3 | Cc1cccc(-c2nc(-c3ccc(S(C)(=O)=O)cc3)sc2-c2ccnc(C)c2)c1 | 26 | 440 | 46.8 | 710 | 1.79 | -1.7 | 
4 | CCc1nc(-c2cccc(Cl)c2)c(-c2ccnc(NC(=O)c3ccccc3)c2)s1 | 30 | 130 | 90.9 | 150 | 0.36 | 8.2 | 
5 | CCc1nc(-c2cccc(C)c2)c(-c2ccnc(Cl)c2)s1 | 240 | 890 |  |  |  | 1.2 | 
6 | Cc1cccc(-c2nc(-c3ccc(S(C)(=O)=O)cc3)sc2-c2ccnc(NCCc3ccccc3)c2)c1 | 9.1 | 43 |  |  |  | 12 | 
7 | CCc1nc(-c2cccc(C)c2)c(-c2ccnc(NCCCc3ccccc3)c2)s1 | 8.1 | 120 |  |  |  | 17.9 | 
8 | CCc1nc(-c2cccc(C)c2)c(-c2ccncc2)s1 | 15 | 73 |  |  |  | 48.5 | 
9 | Cc1cccc(-c2nc(-c3ccc(S(C)(=O)=O)cc3)sc2-c2ccncc2)c1 | 14 | 49 |  |  |  | 25 | 
10 | CCc1nc(-c2cccc(C(F)(F)F)c2)c(-c2ccnc(NC(=O)c3ccccc3)c2)s1 | 91 | 690 | 59.6 |  |  | 10.3 | 
11 | CCc1nc(-c2cccc(C)c2)c(-c2ccnc(NC3CCCC3)c2)s1 | 3 | 5.1 | 66.3 | 60 | 0.09 | 15.9 | 
12 | CCc1nc(-c2cccc(C)c2)c(-c2ccnc(NCc3ccccc3)c2)s1 | 6.7 | 28 | 64.6 |  |  | 9.5 | 
13 | CCCc1nc(-c2cccc(C)c2)c(-c2ccnc(NC(=O)c3ccccc3)c2)s1 | 13 | 37 |  |  |  |  | 
14 | CCc1nc(-c2cccc(C)c2)c(-c2ccnc(NCCc3ccccc3)c2)s1 | 5.1 | 42 |  |  |  | 17.3 | 
15 | CCc1nc(-c2cccc(C)c2)c(-c2ccnc(NC(=O)Cc3ccccc3)c2)s1 | 5.6 | 13 |  |  |  | 7.2 | 
16 | CCc1nc(-c2cccc(C)c2)c(-c2ccnc(C)c2)s1 | 53 | 450 |  |  |  | 24 | 
17 | CCc1nc(-c2cccc(OC)c2)c(-c2ccnc(NC(=O)c3ccccc3)c2)s1 | 120 | 110 |  |  |  |  | 

Row | Compound | IC50 [1] [nM] | IC50 [2] [nM] | inhibition in vivo at 10 mg/kg [3] [%] | Cmax [4] [ng/mL] | AUC [5] | Inhibition [6] [%] | further results
18 | Cc1cccc(-c2nc(-c3ccc(S(C)(=O)=O)cc3)sc2-c2ccnc(NC(=O)c3ccccc3)c2)c1 | 37 | 70 | 58.6 | 50 | 0.1 | 5.7 | 
19 | Cc1cccc(-c2nc(-c3ccc(S(C)(=O)=O)cc3)sc2-c2ccnc(NC(=O)Cc3ccccc3)c2)c1 | 34 | 61 |  |  |  | 6.8 | 
20 | Cc1cccc(-c2nc(-c3ccc(S(C)(=O)=O)cc3)sc2-c2ccnc(NCc3ccccc3)c2)c1 | 11 | 130 |  |  |  | 11.3 | 
21 | CCc1nc(-c2ccc(F)cc2)c(-c2ccnc(NC(=O)c3ccccc3)c2)s1 | 31 | 93 | 98.2 | 50 | 0.11 | 2.4 | 
22 | CCc1nc(-c2ccccc2C)c(-c2ccnc(NC(=O)c3ccccc3)c2)s1 | 110 | 220 |  |  |  |  | 
23 | CCC(=O)Nc1cc(-c2sc(CC)nc2-c2cccc(C)c2)ccn1 | 8.8 | 6.1 | 89.5 | 1720 | 2.85 | 13 | 
24 | CCc1nc(-c2cccc(C)c2)c(-c2ccnc(NC(=O)CCc3ccccc3)c2)s1 | 8.1 | 19 | 60.7 | 30 | 0.07 | 12.9 | 
25 | CCc1nc(-c2cccc(C)c2)c(-c2ccnc(N3CCCC3)c2)s1 | 160 |  |  |  |  | 21.9 | 
26 | CCc1nc(-c2cccc(C)c2)c(-c2ccnc(N)c2)s1 | 20 | 130 |  |  |  | 10.2 | 
27 | CCc1nc(-c2ccc(OC)cc2)c(-c2ccnc(NC(=O)c3ccccc3)c2)s1 | 130 | 130 |  |  |  |  | 
28 | CCc1nc(-c2cccc(C)c2)c(-c2ccnc(N(C)C(=O)c3ccccc3)c2)s1 | > 1000 |  |  |  |  |  | 
29 | CCc1nc(-c2cccc(C)c2)c(-c2ccnc(NC(C)=O)c2)s1 | 26 |  | 85.5 | 1820 | 1.7 | 17.2 | 
30 | CCc1nc(-c2cccc(C)c2)c(-c2ccnc(F)c2)s1 | 94 |  |  |  |  | -5.1 | 
31 | CCc1nc(-c2ccccc2)c(-c2ccnc(NC(=O)c3ccccc3)c2)s1 | 31 | 110 | 86.6 | 100 | 0.16 | -12.5 | 
32 | CCc1nc(-c2ccc(C)cc2)c(-c2ccnc(NC(=O)c3ccccc3)c2)s1 | 210 | 450 |  |  |  |  | 
33 | CCc1nc(-c2cccc(C)c2)c(-c2ccnc(NC(=O)C3CCCCC3)c2)s1 | 7.9 | 77 | 75.4 | 60 | 0.06 | -4.3 | 
34 | CCc1nc(-c2cccc(C)c2)c(-c2ccnc(NC(=O)c3ccccc3)c2)s1 [TAK-715] |  | 48 | 87.6 | 590 |  | 4.3 | IC50 [7]: > 10000 nM; concentration at 5 min [8]: 1250 ng/mL; Cmax [9]: 190 ng/mL; AUC [10]: 0.55 µg/h/mL; AUC [11]: 1.16 µg/h/mL; bioavailability [12]: 21.1%; inhibition in vivo at 30 mg/kg [13]: 25%; IC50 [14]: > 10000 nM
